According to article PMC6044853 (ACS Omega, 2017):
≈ marks a conversion by molar mass, not a printed value.

Assays:
G. mellonella larvae = experiment: Toxicity in G. mellonella larvae; type: in vivo, Galleria mellonella; conditions: 50 and 100 mg/kg in 50% PEG in saline, injected, 48 h
In short: (§1)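 G. mellonella model: groups of 10 last-instar larvae weighing 200–300 mg, held at 37 °C. Test compound is dissolved in 50% PEG in saline (0 [vehicle], 50, 100 mg/kg) and injected into the last left proleg with a Hamilton syringe. Mortality is scored every 12 h for 48 h. Survival is analysed by log rank and χ² test (1 degree of freedom), with three independent experiments.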

USA300 #1799 = experiment: MIC, clinical isolate strain 8; type: cell-based; conditions: Staphylococcus aureus, USA300, read-out: MIC strain 8
In short: (§2)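 Broth microdilution per CLSI guidelines. MIC is the lowest concentration preventing visible bacterial growth. MIC is reported in μg/mL, with S. aureus values also converted to μM.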

S. aureus ATCC 43300 = experiment: MIC, clinical isolate strain 5; type: cell-based; conditions: Staphylococcus aureus, ATCC43300, read-out: MIC strain 5
In short: as §2

USA300 #757 = experiment: MIC, clinical isolate strain 7; type: cell-based; conditions: Staphylococcus aureus, USA300, read-out: MIC strain 7
In short: as §2

USA300 #2690 = experiment: MIC, clinical isolate strain 9; type: cell-based; conditions: Staphylococcus aureus, USA300, read-out: MIC strain 9
In short: as §2

[1] = test system: G. mellonella larvae infected with MRSA ATCC 43300; experiment: Antimicrobial efficacy in G. mellonella model of infection; type: in vivo, Galleria mellonella; conditions: 2.5 × 10^6 CFU/larva MRSA ATCC 43300
In short: as §1

[2] = test system: S. aureus strain ATCC 29213; experiment: MIC, broth microdilution; type: cell-based, Staphylococcus aureus; conditions: S. aureus 29213; Table 1
In short: as §2

USA300 #417 = experiment: MIC, clinical isolate strain 6; type: cell-based; conditions: Staphylococcus aureus, USA300, read-out: MIC strain 6
In short: as §2

[3] = test system: E. coli strain ATCC 25922; experiment: MIC, broth microdilution; type: cell-based; conditions: Escherichia coli, ATCC25922, read-out: MIC E. coli
In short: as §2

S. aureus FtsZ [4] = target: T1, S. aureus FtsZ (Staphylococcus aureus, UniProt P0A031); experiment: GTPase hydrolysis activity assay; type: biochemical; conditions: read-out: inhibition of GTPase hydrolysis activity
T1 sequence (P0A031 1-390): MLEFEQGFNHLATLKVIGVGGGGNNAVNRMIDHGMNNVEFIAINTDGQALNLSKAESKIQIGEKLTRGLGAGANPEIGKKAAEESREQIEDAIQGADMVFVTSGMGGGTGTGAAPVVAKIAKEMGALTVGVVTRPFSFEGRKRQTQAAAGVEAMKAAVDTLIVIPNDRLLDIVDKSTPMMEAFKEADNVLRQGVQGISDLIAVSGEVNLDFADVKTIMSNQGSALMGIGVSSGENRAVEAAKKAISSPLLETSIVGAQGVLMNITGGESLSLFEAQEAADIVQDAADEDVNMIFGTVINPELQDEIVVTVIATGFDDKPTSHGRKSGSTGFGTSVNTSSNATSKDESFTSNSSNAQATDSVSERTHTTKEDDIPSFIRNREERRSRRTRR

[5] = test system: green fluorescent protein-tagged FtsZ in B. subtilis 168; experiment: Z-ring visualization of B. subtilis 168; type: cell-based, Bacillus subtilis
In short: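 B. subtilis 168 expressing functional GFP-tagged FtsZ is treated with compound or DMSO. Z-ring formation is imaged by fluorescence microscopy alongside matching phase-contrast images.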

S. aureus FtsZ [6] = target: T1, S. aureus FtsZ; experiment: Light scattering assay of FtsZ polymerization; type: biochemical; conditions: 30 μM compound, vs 1% DMSO vehicle
[7] = Solubility in aqueous medium; type: physicochemical; conditions: precipitation in aqueous medium at >80 μM
S. aureus FtsZ [8] = target: T1, S. aureus FtsZ; experiment: STD NMR study; type: binding
In short: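 Saturation transfer difference NMR with purified S. aureus FtsZ at 600 MHz and 298 K. For group epitope mapping, each proton's STD signal is integrated relative to the strongest STD signal, set to 100%.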

B. subtilis 168 [9] = experiment: MIC, B. subtilis 168; type: cell-based; conditions: Bacillus subtilis, 168, read-out: MIC B. subtilis 168
B. subtilis 168 [10] = experiment: Bacterial morphology of B. subtilis 168; type: cell-based, Bacillus subtilis; conditions: sublethal concentration; DMSO-treated cells < 5 μm
S. aureus ATCC 29247 = experiment: MIC, clinical isolate strain 1; type: cell-based; conditions: Staphylococcus aureus, ATCC29247, read-out: MIC strain 1
In short: as §2

Compound	toxicity to G. mellonella larvae (survival) (G. mellonella larvae)	MIC (USA300 #1799) [µg/mL]	MIC (S. aureus ATCC 43300) [µg/mL]	MIC (USA300 #757) [µg/mL]	MIC (USA300 #2690) [µg/mL]	survival time of infected larvae ([1]; 50 mg/kg) [h]	survival rate of infected larvae ([1]; 100 mg/kg, 48 h) [%]	MIC S. aureus [2] [µg/mL]	MIC S. aureus, number in parentheses calculated in μM [2] [µM]	MIC (USA300 #417) [µg/mL]	MIC [3] [µg/mL]	inhibition at 50 µM (S. aureus FtsZ [4]) [%]	inhibition at 75 µM (S. aureus FtsZ [4]) [%]	Z-ring localization [5]	inhibition of FtsZ polymerization (S. aureus FtsZ [6])	compound solubility [7]	binding to FtsZ protein by STD NMR (S. aureus FtsZ [8])	MIC (B. subtilis 168 [9]) [µM]	average cell length (B. subtilis 168 [10]) [μm]	MIC (S. aureus ATCC 29247) [µg/mL]
CCC(CC)c1cc(CCN2CCCN(Cc3ccc(C(F)(F)F)cc3)CC2)nc(-c2ccncc2)n1 [14av_amine16, 1-(2-(6-(Pentan-3-yl)-2-(pyridin-4-yl)pyrimidin-4-yl)ethyl)-4-(4-(trifluoromethyl)benzyl)-1,4-diazepane]	did not kill the G. mellonella larvae	6 (≈ 11.7 µM)	6 (≈ 11.7 µM)	6 (≈ 11.7 µM)	6 (≈ 11.7 µM)	36	20	4 (≈ 7.82 µM)	8 (≈ 4.09 µg/mL)	6 (≈ 11.7 µM)	> 64	~20	~25	obvious mislocalization of the Z-ring	complete inhibition	poor compound solubility	binds to FtsZ protein	12 (≈ 6.14 µg/mL)	> 20	4 (≈ 7.82 µM)
COc1cccc(OC)c1C(=O)N[C@@H]1C(=O)N2[C@@H]1SC(C)(C)[C@@H]2C(=O)O [methicillin, reference compound]	–	64 (≈ 168 µM)	> 64	64 (≈ 168 µM)	–	–	–	–	–	> 64	–	–	–	–	–	–	–	–	–	–
